The values below come from ChEMBL document CHEMBL1155898 (J Med Chem, 2008).

Structures are written as SMILES. Active and inactive are the calls of the source.

Assay [1] concerns Mus musculus. As to the kind of experiment: Anticonvulsant activity in CD1 albino mouse assessed as pentylenetetrazole-induced convulsion latency time at 1 mg/kg, ip. In kind it is functional, organism-based. Also on record: dose 1 mg/kg. In a few lines:
(§1)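 Mice dosed po or ip in 1% CMC (10 mL/kg). Pentylenetetrazole 90 mg/kg sc given 30 min later; clonic generalized convulsions observed over 30 min. ANOVA/Fisher PLSD versus vehicle controls.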

The subject of assay [2] is Mus musculus. As to the kind of experiment: Anticonvulsant activity in CD1 albino mouse assessed as pentylenetetrazole-induced death latency time at 1 mg/kg, ip. It is filed as functional, organism-based. The arrangement: dose 1 mg/kg. Put shortly: as §1
Assay [3] relates to Mus musculus. As to the kind of experiment: Antianxiety activity in CD1 albino mouse assessed as time spent in light at 1 mg/kg, ip by light-dark box method. In kind it is functional. The note with it: route intraperitoneal. In a few lines:
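Male CD-1 mice given drug po or ip in 1% CMC at 10 mL/kg. Light/dark box: number of transfers between compartments and time spent in the lit side recorded. At least 15-20 mice per group; ANOVA/Fisher PLSD versus vehicle.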

The test system of assay [4] is Mus musculus. As to the kind of experiment: Effect on ethanol-induced sleep in CD1 albino mouse assessed as induction time 1 mg/kg, ip. Particulars: route intraperitoneal. In kind it is functional. Put shortly:
(§2)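 Mice dosed po or ip in 1% CMC (10 mL/kg). Ethanol 4 g/kg ip given 30 min later. Sleep time taken as duration of loss of righting reflex, cut-off 210 min. At least 15-20 mice per group; ANOVA/Fisher PLSD.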

Assay [5] has as its system Mus musculus. As to the kind of experiment: Effect on ethanol-induced sleep in CD1 albino mouse time assessed as endurance time 1 mg/kg, ip. It is filed as functional. Particulars: route intraperitoneal. In a few lines: as §2
Assay [6] deals with Mus musculus. As to the kind of experiment: Effect on learning and memory performance in CD1 albino mouse assessed as training session latency at 1 mg/kg, ip by passive avoidance test. The note with it: route intraperitoneal. It is filed as functional. Put shortly: (§3)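 Mice dosed po or ip in 1% CMC (10 mL/kg). Step-through passive avoidance in a two-compartment box (lit and dark, joined by guillotine door); latencies recorded in training and retention sessions. At least 15-20 mice per group; ANOVA/Fisher PLSD versus CMC controls.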

In assay [7] the test system is Mus musculus. As to the kind of experiment: Effect on learning and memory performance in CD1 albino mouse assessed as retention session latency at 1 mg/kg, ip by passive avoidance test. The note with it: route intraperitoneal. In kind it is functional. In a few lines:
as §3

Assay [8] can be described thus: Displacement of [3H]flumazenil from CBR in bovine cortical membrane. In kind it is cell membranes, Bos taurus. Put shortly:
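Bovine or human cortical membranes washed free of endogenous GABA. […] Nonspecific binding with 10 µM diazepam. At least six concentrations over 3 log units, DMSO 2%. IC50 converted to Ki by Cheng-Prusoff (Kd 0.85 nM bovine, 0.91 nM human). Ki is the mean of three determinations.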
A general note: In a radioligand displacement assay an active substance lowers the binding of a labelled ligand.

Assay [9] is described as follows: Displacement of [3H]flumazenil from CBR in human cortical membrane. It is filed as cell membranes. In a few lines:
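Bovine or human cortical membranes washed free of endogenous GABA. Nonspecific binding with 10 µM diazepam. At least six concentrations over 3 log units, DMSO 2%. Ki is the mean of three determinations.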

The species named for assay [10] is Bos taurus. As to the kind of experiment: Ratio of Ki for bovine CBR in absence of GABA to Ki for bovine CBR in presence of 50 uM GABA.
The species entered for assay [11] is Homo sapiens. As to the kind of experiment: Ratio of Ki for human CBR in absence of GABA to Ki for human CBR in presence of 50 uM GABA.
The species entered for assay [12] is Bos taurus. As to the kind of experiment: Displacement of [3H]flumazenil from CBR in bovine cortical membrane at 10 uM. In kind it is cell membranes.
The species named for assay [13] is Homo sapiens. As to the kind of experiment: Displacement of [3H]flumazenil from CBR in human cortical membrane at 10 uM. In kind it is cell membranes.
The species named for assay [14] is Rattus norvegicus. As to the kind of experiment: Inverse agonist activity at CBR in Sprague-Dawley rat brain cortex assessed as decrease in chloride influx. It is filed as functional.
The species entered for assay [15] is Rattus norvegicus. As to the kind of experiment: Agonist activity at CBR in Sprague-Dawley rat brain cortex assessed as increase in chloride influx. It is filed as functional, tissue-based.

In the case of `CN1C(=O)CN=C(c2ccccc2)c2cc(Cl)ccc21` [DIAZEPAM], the outcome in the assay with Mus musculus [1] and in the assay on Mus musculus [2] was inactive. The Time with Mus musculus [3] is 175.3 s; in the assay with Mus musculus [4] it was 4.6 min; in the assay on Mus musculus [5], more than 210 min; in the assay on Mus musculus [6] it was 20.9 s; with Mus musculus [7], 52.3 s.
By Ki is commonly meant the dissociation constant of the complex between target and ligand, obtained from inhibition or displacement. Read a high Ki as weaker binding. Regarding `CCOC(=O)c1ncn2c1CN=C(c1ccc([N+](=O)[O-])cc1)c1cc(F)ccc1-2`, the Ki in assay [8] was 14.8 nM; in [9] it was 20 nM. In addition, the Ratio Ki in the assay filed under Bos taurus [10] is 0.89; in the assay listed under Homo sapiens [11], 0.86. Moreover, the Activity in the assay filed under Bos taurus [12] and in the assay listed under Homo sapiens [13] was more than 80% throughout. Besides, the result in the assay listed under Rattus norvegicus [14] and in the assay filed under Rattus norvegicus [15] was Active.
For the molecule `CN1C(=O)CN=C(c2ccccc2F)c2cc([N+](=O)[O-])ccc21` [FLUNITRAZEPAM], the Ki in assay [8] amounted to 5.17 nM; in assay [9], 6.5 nM. Moreover, the Ratio Ki is 1.68 in the assay listed under Bos taurus [10] and 1.6 in the assay listed under Homo sapiens [11].
